Experiments:
[1] = biological target: T1, E. coli GroEL/ES (Escherichia coli, UniProt P0A6F5); assay: Inhibition of Escherichia coli GroEL expressed in Escherichia coli DH5alpha/Escherichia coli GroES expressed in Escherichia coli BL21 (DE3) assessed as reduction in GroEL/GroES-mediated denatured rhodanese refolding after 45 mins by spectrometric analysis
Procedure, shortened: (§1)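 Uses E. coli GroEL/ES with a denatured MDH or rhodanese reporter. GroEL first forms a binary complex with the denatured reporter. Refolding is started by adding ATP and GroES, then reporter enzyme activity is read. DMSO is the negative control. IC50 values from replicate curves are log-averaged after ROUT outlier screening.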

[2] = tested on: Staphylococcus aureus; assay: Antibacterial activity against methicillin-resistant Staphylococcus aureus ATCC BAA-44 after 6 to 8 hrs by bacterial proliferation assay; format: functional, organism-based; details: Staphylococcus aureus, ATCC BAA-44
[3] = tested on: Enterococcus faecium; assay: Antibacterial activity against Enterococcus faecium ATCC 19434 after 24 hrs by bacterial proliferation assay; format: functional, organism-based; details: ATCC 19434, 24 h
[4] = Cytotoxicity against human THLE3 cells assessed as reduction in cell viability after 48 hrs by Alamar Blue reporter assay; details: 48 h
[5] = tested on: Acinetobacter baumannii; assay: Antibacterial activity against Acinetobacter baumannii ATCC 19606 after 24 hrs by bacterial proliferation assay; format: functional, organism-based; details: ATCC 19606 = CIP 70.34 = JCM 6841, 24 h
Procedure, shortened: (§2)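 Bacterial growth inhibition in liquid culture. The highest concentration tested was 100 µM. The mean was back-calculated from the average log value. Values above the top concentration were set 0.1 log unit higher.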

[6] = tested on: Staphylococcus aureus; assay: Antibacterial activity against Staphylococcus aureus ATCC 25923 after 6 to 8 hrs by bacterial proliferation assay; format: functional, organism-based
[7] = biological target: T2, Thiosulfate sulfurtransferase (Homo sapiens, UniProt Q16762); assay: Inhibition of refolded rhodanese (unknown origin) preincubated with Escherichia coli GroEL/GroES for 60 mins in absence of compound followed by compound addition by spectrometric analysis
T2 sequence (Q16762 whole entry): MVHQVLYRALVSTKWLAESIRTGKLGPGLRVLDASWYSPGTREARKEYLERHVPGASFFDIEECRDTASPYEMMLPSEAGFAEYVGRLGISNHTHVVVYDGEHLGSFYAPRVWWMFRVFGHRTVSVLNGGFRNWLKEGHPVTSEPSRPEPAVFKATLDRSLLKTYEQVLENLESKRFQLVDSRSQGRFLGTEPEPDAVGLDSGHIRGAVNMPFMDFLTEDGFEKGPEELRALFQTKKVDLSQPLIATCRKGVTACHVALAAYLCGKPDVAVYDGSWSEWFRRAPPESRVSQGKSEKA

[8] = tested on: Enterobacter cloacae; assay: Antibacterial activity against Enterobacter cloacae subsp. cloacae ATCC 13047 after 24 hrs by bacterial proliferation assay; format: functional, organism-based; details: subsp. cloacae ATCC 13047, 24 h; procedure, shortened: as §2
[9] = tested on: Pseudomonas aeruginosa; assay: Antibacterial activity against Pseudomonas aeruginosa ATCC 10145 after 24 hrs by bacterial proliferation assay; format: functional, organism-based; details: ATCC 10145, 24 h; procedure, shortened: as §2
[10] = biological target: HSP60/HSP10 (Homo sapiens, UniProt P10809); assay: Inhibition of human N-terminal octa-His-tagged HSP60 expressed in Escherichia coli Rosetta(DE3) pLysS/human HSP10 expressed in Escherichia coli Rosetta(DE3) assessed as reduction in HSP60/HSP10-mediated denatured MDH refolding after 40 to 60 mins by spectrometric analysis
Chain of HSP60/HSP10 (P10809 whole entry): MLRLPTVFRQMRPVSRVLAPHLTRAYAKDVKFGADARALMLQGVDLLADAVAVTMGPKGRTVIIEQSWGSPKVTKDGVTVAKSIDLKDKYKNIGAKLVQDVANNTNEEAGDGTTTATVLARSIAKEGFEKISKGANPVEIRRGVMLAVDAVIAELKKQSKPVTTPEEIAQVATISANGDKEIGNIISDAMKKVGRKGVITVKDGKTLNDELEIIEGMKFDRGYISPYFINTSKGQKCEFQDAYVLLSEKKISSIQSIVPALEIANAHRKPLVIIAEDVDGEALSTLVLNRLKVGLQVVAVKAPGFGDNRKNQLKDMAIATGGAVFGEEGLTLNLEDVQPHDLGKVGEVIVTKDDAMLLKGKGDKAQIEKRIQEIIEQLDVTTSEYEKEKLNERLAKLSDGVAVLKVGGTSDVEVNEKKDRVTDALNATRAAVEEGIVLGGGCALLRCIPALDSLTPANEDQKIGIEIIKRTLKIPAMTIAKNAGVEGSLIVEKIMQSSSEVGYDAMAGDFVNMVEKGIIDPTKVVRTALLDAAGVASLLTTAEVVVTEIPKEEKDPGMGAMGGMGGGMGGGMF
Chain of HSP60/HSP10 (P61604 whole entry, further chain): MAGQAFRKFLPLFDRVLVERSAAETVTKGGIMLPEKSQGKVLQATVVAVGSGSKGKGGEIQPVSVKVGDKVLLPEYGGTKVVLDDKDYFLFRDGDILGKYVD
Procedure, shortened: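 Human HSP60/10 refolding of denatured MDH, run the same way as the GroEL/ES-dMDH assay. A binary complex of chaperonin and denatured MDH is formed, and refolding is started with ATP and HSP10. MDH activity is the read-out. DMSO is the negative control. IC50 values from replicate curves are log-averaged after ROUT outlier screening.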

[11] = biological target: T1, E. coli GroEL/ES; assay: Inhibition of Escherichia coli GroEL expressed in Escherichia coli DH5alpha/Escherichia coli GroES expressed in Escherichia coli BL21 (DE3) assessed as reduction in GroEL/GroES-mediated denatured MDH refolding after 20 to 40 mins by spectrometric analysis; procedure, shortened: as §1
[12] = Inhibition of refolded MDH (unknown origin) preincubated with Escherichia coli GroEL/GroES for 45 mins in absence of compound followed by compound addition and measured for 20 to 35 mins by spectrometric analysis
[13] = tested on: HEK293; assay: Cytotoxicity against HEK293 cells assessed as reduction in cell viability after 48 hrs by Alamar Blue reporter assay; details: human, hek293, 48 h
[14] = tested on: Klebsiella pneumoniae; assay: Antibacterial activity against Klebsiella pneumoniae ATCC 13883 after 6 to 8 hrs by bacterial proliferation assay; format: functional, organism-based; procedure, shortened: as §2

T1 sequence (P0A6F5 whole entry, looked up): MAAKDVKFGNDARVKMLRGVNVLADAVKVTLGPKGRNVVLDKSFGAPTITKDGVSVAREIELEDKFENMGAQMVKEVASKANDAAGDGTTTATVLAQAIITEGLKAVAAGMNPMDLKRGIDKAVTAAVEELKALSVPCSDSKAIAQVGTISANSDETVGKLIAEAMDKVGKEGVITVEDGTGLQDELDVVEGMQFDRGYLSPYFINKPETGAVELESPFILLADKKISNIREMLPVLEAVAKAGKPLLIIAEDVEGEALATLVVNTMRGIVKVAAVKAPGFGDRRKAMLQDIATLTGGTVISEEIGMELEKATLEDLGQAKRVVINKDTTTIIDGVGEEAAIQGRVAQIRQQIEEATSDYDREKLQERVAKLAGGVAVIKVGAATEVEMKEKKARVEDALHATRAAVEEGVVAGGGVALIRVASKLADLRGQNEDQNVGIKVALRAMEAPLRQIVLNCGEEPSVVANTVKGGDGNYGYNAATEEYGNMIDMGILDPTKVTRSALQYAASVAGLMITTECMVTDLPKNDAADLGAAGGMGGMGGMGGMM

| SMILES | IC50 [1] | EC50 [2] | EC50 [3] | CC50 [4] | EC50 [5] | EC50 [6] | IC50 [7] | EC50 [8] | EC50 [9] | IC50 [10] | IC50 [11] | IC50 [12] | CC50 [13] | EC50 [14] |
| --- | --- | --- | --- | --- | --- | --- | --- | --- | --- | --- | --- | --- | --- | --- |
| O=C(Nc1cccc(Cl)c1)c1cccc(Br)c1 | > 100 µM | 68 µM | > 100 µM | 50 µM | > 100 µM | 47 µM | > 100 µM | > 100 µM | > 100 µM | > 100 µM | > 100 µM | > 63 µM | 51 µM | > 100 µM |
| O=C(Nc1ccc(Sc2nc3ccccc3s2)c(Cl)c1)c1cc(Br)cc(Br)c1 | > 100 µM | > 100 µM | > 100 µM | > 100 µM | > 100 µM | > 100 µM | > 100 µM | > 100 µM | > 100 µM | > 100 µM | > 100 µM | > 63 µM | > 100 µM | > 100 µM |
| O=C(Nc1ccccc1)c1cccc(Br)c1O | > 100 µM | 10 µM | > 100 µM | 56 µM | > 100 µM | 6.4 µM | > 100 µM | > 100 µM | > 100 µM | > 100 µM | > 100 µM | > 63 µM | 82 µM | > 100 µM |
| O=C(Nc1ccc(Sc2nc3ccccc3s2)c(Cl)c1)c1ccccc1 | > 100 µM | > 100 µM | > 100 µM | 82 µM | > 100 µM | 43 µM | > 100 µM | > 100 µM | > 100 µM | > 100 µM | > 100 µM | > 63 µM | 90 µM | > 100 µM |
| O=C(Nc1cccc(Cl)c1)c1ccccc1 | > 100 µM | > 100 µM | > 100 µM | > 100 µM | > 100 µM | > 100 µM | > 100 µM | > 100 µM | > 100 µM | > 100 µM | > 100 µM | > 63 µM | > 100 µM | > 100 µM |
| COc1c(Br)cc(Br)cc1C(=O)Nc1ccc(Sc2nc3ccccc3s2)cc1 | > 100 µM | > 100 µM | > 100 µM | > 100 µM | > 100 µM | > 100 µM | > 100 µM | > 100 µM | > 100 µM | > 100 µM | > 100 µM | > 63 µM | > 100 µM | > 100 µM |
| COc1ccccc1C(=O)Nc1ccccc1 | > 100 µM | > 100 µM | > 100 µM | > 100 µM | > 100 µM | > 100 µM | > 100 µM | > 100 µM | > 100 µM | > 100 µM | > 100 µM | > 63 µM | > 100 µM | > 100 µM |
| COc1c(Br)cccc1C(=O)Nc1ccccc1 | > 100 µM | > 100 µM | > 100 µM | > 100 µM | > 100 µM | > 100 µM | > 100 µM | > 100 µM | > 100 µM | > 100 µM | > 100 µM | > 63 µM | > 100 µM | > 100 µM |
| O=C(Nc1ccc(Sc2nc3ccccc3s2)cc1)c1cc(Br)cc(Br)c1 | > 100 µM | > 100 µM | > 100 µM | > 100 µM | > 100 µM | > 100 µM | > 100 µM | > 100 µM | > 100 µM | > 100 µM | > 100 µM | > 63 µM | > 100 µM | > 100 µM |

Reference: ChEMBL document CHEMBL4266041, “Hydroxybiphenylamide GroEL/ES Inhibitors Are Potent Antibacterials against Planktonic and Biofilm Forms of Staphylococcus aureus” (J Med Chem, 2018)
